Test [1] can be described thus: Selectivity is the ratio of inhibitory concentrations at alpha4-beta1 integrin to alpha4-beta7 integrin.
Test [2] deals with Integrin alpha-4/beta-1 (Homo sapiens, UniProt P05556+P13612). Briefly: Inhibitory concentration affording 50% inhibition of alpha4-beta1 integrin binding to VCAM-1, using ELISA assay. In kind it is protein-complex assay. The gist of the method: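 α4β1 extracted from Ramos cell membranes (lectin chromatography, gel filtration in 1% octylglucoside), with 1 mM MnCl2 throughout. Wells coated with 4 µg/mL recombinant soluble human VCAM-1 (5 N-terminal Ig domains, from CHO cells) and blocked with 1% BSA. Inhibitor and receptor 2 h at 37 °C in Tris pH 7.4. Bound receptor detected with anti-β1 mAb 2D4.6, then HRP anti-mouse and TMB at 450 nm. IC50 at half-maximal absorbance.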
Integrin alpha-4/beta-1, sequence (P05556 whole entry, one chain of several, the tested form may be a part): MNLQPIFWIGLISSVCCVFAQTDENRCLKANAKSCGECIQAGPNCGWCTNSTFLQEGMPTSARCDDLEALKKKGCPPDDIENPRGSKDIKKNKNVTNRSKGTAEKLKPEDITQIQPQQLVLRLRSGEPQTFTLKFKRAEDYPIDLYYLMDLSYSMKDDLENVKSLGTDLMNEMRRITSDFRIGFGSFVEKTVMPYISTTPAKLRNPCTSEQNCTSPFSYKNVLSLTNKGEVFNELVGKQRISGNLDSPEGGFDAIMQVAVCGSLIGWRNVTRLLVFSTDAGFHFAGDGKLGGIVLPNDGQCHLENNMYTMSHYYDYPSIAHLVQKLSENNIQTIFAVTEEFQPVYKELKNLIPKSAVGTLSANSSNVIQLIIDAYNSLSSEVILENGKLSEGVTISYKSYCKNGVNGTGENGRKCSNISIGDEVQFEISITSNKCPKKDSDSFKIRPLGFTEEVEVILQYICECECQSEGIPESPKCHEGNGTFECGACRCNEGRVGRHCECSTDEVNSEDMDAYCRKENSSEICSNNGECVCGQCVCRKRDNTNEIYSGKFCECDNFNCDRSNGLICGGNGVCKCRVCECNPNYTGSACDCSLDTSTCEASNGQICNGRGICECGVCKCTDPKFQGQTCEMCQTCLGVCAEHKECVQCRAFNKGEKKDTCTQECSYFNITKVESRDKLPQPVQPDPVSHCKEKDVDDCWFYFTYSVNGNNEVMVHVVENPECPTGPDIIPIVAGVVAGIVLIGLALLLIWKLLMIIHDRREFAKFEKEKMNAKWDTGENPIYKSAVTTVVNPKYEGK
For orientation: An ELISA detects its analyte on a solid surface through an enzyme-linked reagent.

Test [3] deals with T1, Integrin alpha-4/beta-7 (Homo sapiens, UniProt P13612+P26010).
T1 sequence (P13612 whole entry): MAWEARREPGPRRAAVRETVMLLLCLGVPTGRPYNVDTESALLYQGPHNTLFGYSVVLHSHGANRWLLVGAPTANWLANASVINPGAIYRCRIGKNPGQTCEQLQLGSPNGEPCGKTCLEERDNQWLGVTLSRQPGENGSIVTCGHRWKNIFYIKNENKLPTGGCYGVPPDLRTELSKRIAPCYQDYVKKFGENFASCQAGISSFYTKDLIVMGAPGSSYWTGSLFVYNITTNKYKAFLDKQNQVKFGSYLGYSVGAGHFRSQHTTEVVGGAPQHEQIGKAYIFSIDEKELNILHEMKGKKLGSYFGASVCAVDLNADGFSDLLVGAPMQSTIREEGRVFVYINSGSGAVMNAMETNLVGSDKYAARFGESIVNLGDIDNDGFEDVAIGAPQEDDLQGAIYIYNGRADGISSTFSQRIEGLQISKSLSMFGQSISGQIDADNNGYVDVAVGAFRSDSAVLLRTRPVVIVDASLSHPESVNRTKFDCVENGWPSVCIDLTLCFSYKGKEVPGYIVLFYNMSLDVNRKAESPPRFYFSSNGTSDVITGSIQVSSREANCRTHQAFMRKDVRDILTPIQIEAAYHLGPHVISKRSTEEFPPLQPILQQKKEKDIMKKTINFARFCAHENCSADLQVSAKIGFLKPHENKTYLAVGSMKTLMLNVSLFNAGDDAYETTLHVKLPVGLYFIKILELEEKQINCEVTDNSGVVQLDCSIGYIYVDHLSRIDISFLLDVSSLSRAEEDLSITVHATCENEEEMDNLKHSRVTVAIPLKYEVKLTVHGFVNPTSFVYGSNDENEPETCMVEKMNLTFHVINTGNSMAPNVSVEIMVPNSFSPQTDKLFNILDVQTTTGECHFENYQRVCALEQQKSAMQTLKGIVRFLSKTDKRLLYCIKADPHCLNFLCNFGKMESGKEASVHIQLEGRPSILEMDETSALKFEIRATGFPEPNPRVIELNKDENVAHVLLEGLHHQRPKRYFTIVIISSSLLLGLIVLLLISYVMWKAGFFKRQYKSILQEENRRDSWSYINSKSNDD
T1 sequence (P26010 whole entry): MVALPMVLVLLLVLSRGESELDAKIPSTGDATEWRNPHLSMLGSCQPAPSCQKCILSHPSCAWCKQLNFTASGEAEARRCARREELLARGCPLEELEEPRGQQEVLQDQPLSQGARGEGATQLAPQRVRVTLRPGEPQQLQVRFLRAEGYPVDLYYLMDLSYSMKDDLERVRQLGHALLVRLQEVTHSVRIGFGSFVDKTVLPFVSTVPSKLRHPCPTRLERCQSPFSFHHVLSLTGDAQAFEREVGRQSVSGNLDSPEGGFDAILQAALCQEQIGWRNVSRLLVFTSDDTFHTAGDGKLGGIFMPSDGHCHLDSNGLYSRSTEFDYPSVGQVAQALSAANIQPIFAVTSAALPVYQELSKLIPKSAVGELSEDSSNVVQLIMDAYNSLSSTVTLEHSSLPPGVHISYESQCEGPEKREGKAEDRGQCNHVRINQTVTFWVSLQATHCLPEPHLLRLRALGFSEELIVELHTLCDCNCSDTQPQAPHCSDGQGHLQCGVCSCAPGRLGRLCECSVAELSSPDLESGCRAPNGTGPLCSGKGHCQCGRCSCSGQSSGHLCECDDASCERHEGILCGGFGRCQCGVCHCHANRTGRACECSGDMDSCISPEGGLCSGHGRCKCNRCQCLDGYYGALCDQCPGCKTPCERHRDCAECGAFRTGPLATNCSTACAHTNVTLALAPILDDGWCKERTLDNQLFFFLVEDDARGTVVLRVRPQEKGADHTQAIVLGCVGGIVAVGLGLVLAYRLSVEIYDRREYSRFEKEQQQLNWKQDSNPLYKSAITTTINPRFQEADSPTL
As to the kind of experiment: Ability to block the alpha4-beta7 integrin-MAdCAM-1 binding interaction using a protein ELISA format. In kind it is protein-complex assay. An outline of the steps:
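Plates coated overnight at 4 °C with anti-human α4 antibody 9F10 (2 µg/mL), blocked in Tris pH 7.5 buffer with 1 mM MnCl2, Tween-20 and 0.5% BSA, then loaded with α4β7 purified from transfected JY cells (2 µg/mL). Compounds (1 nM–200 µM final, triplicate) plus MAdCAM-1-Ig-HRP (1 µg/mL), 2 h room temperature. TMB read at 450 nm; IC50 at half-maximal absorbance.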

Peptide text beside a SMILES is read from it.

For `CC(C)C[C@H]1NC(=O)[C@H]([C@@H](C)O)NC(=O)[C@@H](CC(=O)O)NC(=O)[C@H](CO)NC(=O)[C@@H](Cc2c[nH]c3ccccc23)NC(=O)[C@H](N)CSSC[C@H](C(N)=O)NC1=O`, the Ratio in test [1] amounted to 0.37.
On to `C[C@@H](O)[C@@H]1NC(=O)[C@@H](CC(=O)O)NC(=O)[C@H](CO)NC(=O)[C@@H](CCCN=C(N)N)NC(=O)[C@H](N)CSSC[C@H](C(N)=O)NC(=O)CNC1=O`, for which, in test [1], the Ratio is above 9.
As for `CC[C@H](C)[C@H]1NC(=O)[C@H]([C@@H](C)O)NC(=O)[C@@H](CC(=O)O)NC(=O)[C@H](CO)NC(=O)[C@@H](CCCN=C(N)N)NC(=O)[C@H](N)CSSC[C@H](C(N)=O)NC1=O`, the Ratio in test [1] is 14.
With `CC(C)[C@H]1NC(=O)[C@H]([C@@H](C)O)NC(=O)[C@@H](CC(=O)O)NC(=O)[C@H](CO)NC(=O)[C@@H](CCCN=C(N)N)NC(=O)[C@H](N)CSSC[C@H](C(N)=O)NC1=O`, the Ratio in test [1] came to 13.1.
Consider `CC(C)C[C@H]1NC(=O)[C@H]([C@@H](C)O)NC(=O)[C@@H](CC(=O)O)NC(=O)[C@H](CO)NC(=O)[C@@H](CCCCN)NC(=O)[C@H](N)CSSC[C@H](C(N)=O)NC1=O`, for which, in test [1], the Ratio amounted to 6.
As to `CC(C)C[C@H]1NC(=O)[C@H]([C@@H](C)O)NC(=O)[C@@H](CCC(=O)O)NC(=O)[C@H](CO)NC(=O)[C@@H](CCCN=C(N)N)NC(=O)[C@H](N)CSSC[C@H](C(N)=O)NC1=O`, in test [1], the Ratio is 0.1.
On the same count and under the same terms, next, `CC(C)C[C@H]1NC(=O)[C@H]([C@@H](C)O)NC(=O)[C@@H](CC(=O)O)NC(=O)[C@H](CO)NC(=O)[C@@H](Cc2ccc(O)cc2)NC(=O)[C@H](N)CSSC[C@H](C(N)=O)NC1=O`: 0.07.
By IC50 is commonly meant the concentration that gives 50% inhibition. Lower therefore signals inhibition by little substance. In the case of `CC(C)C[C@@H]1NC(=O)[C@H]([C@@H](C)O)NC(=O)[C@H](CC(=O)O)NC(=O)[C@H](CO)NC(=O)[C@H](CCCNC(=N)N)NC(=O)[C@@H](N)CSSC[C@@H](C(=O)O)NC1=O`, the IC50 in test [2] was determined as 0.4 µM; in test [3] it was 0.13 µM.
As to `CC(C)C[C@@H]1NC(=O)[C@H]([C@@H](C)O)NC(=O)[C@H](CC(=O)O)NC(=O)[C@H](CO)NC(=O)[C@H](Cc2c[nH]c3ccccc23)NC(=O)[C@@H](N)CSSC[C@@H](C(N)=O)NC1=O`, the values for the IC50 in test [2] and in test [3] were 0.16 µM and 0.43 µM, respectively.
`CC(C)C[C@@H]1NC(=O)[C@H]([C@@H](C)O)NC(=O)[C@H](CC(=O)O)NC(=O)[C@H](CO)NC(=O)[C@H](CCCNC(=N)N)NC(=O)[C@@H](NC(=O)[C@@H](N)CC(=O)O)CSSC[C@@H](C(N)=O)NC1=O` (HELM PEPTIDE1{D.C.R.S.D.T.L.C.[am]}$PEPTIDE1,PEPTIDE1,2:R3-8:R3$$$V2.0): the IC50 was determined as 8.6 µM in test [2] and 0.52 µM in test [3].
The corresponding values for `C[C@@H](O)[C@@H]1NC(=O)[C@H](CC(=O)O)NC(=O)[C@H](CO)NC(=O)[C@H](CCCN=C(N)N)NC(=O)[C@@H](N)CSSC[C@@H](C(N)=O)NC(=O)CNC1=O` are above 100 µM and 11 µM.
Take `CSCC[C@H](N)C(=O)N[C@@H](CC(=O)O)C(=O)N[C@H]1CSSC[C@@H](C(=O)NCC(=O)N[C@@H](CCC(=O)O)C(N)=O)NC(=O)[C@H](CC(C)C)NC(=O)[C@H]([C@@H](C)O)NC(=O)[C@H](CC(=O)O)NC(=O)[C@H](CO)NC(=O)[C@H](CCCNC(=N)N)NC1=O` (HELM PEPTIDE1{M.D.C.R.S.D.T.L.C.G.E.[am]}$PEPTIDE1,PEPTIDE1,3:R3-9:R3$$$V2.0): the IC50 was 4.2 µM in test [2] and 0.19 µM in test [3].
Take `CC(C)C[C@@H]1NC(=O)[C@H]([C@@H](C)O)NC(=O)[C@H](CC(=O)O)NC(=O)[C@H](CO)NC(=O)[C@H](C)NC(=O)[C@@H](N)CSSC[C@@H](C(N)=O)NC1=O` (HELM PEPTIDE1{C.A.S.D.T.L.C.[am]}$PEPTIDE1,PEPTIDE1,1:R3-7:R3$$$V2.0): the results for the IC50 in test [2] and in test [3] were 2.8 µM and 1.1 µM, respectively.
On to `CC(C)C[C@@H]1NC(=O)[C@H]([C@@H](C)O)NC(=O)[C@H](CC(=O)O)NC(=O)[C@H](CO)NC(=O)[C@H](CCCCN)NC(=O)[C@@H](N)CSSC[C@@H](C(N)=O)NC1=O`, for which the concentration for half-maximal inhibition (IC50) in test [2] stood at 1.5 µM; in test [3], 0.25 µM.
Consider `CC(C)C[C@@H]1NC(=O)[C@H](CCCN=C(N)N)NC(=O)[C@@H](N)CSSC[C@@H](C(N)=O)NC(=O)[C@H](CC(C)C)NC(=O)[C@H]([C@@H](C)O)NC(=O)[C@H](CC(=O)O)NC1=O`, for which the figures for the IC50 in test [2] and in test [3] were 0.8 µM and 1.9 µM, respectively.
For the compound `CC[C@H](C)[C@@H]1NC(=O)[C@H](CCCN=C(N)N)NC(=O)[C@@H](N)CSSC[C@@H](C(N)=O)NC(=O)[C@H](CC(C)C)NC(=O)[C@H]([C@@H](C)O)NC(=O)[C@H](CC(=O)O)NC1=O`, the IC50 in test [2] worked out at 1.2 µM; in test [3], 20 µM.
`CC(C)[C@@H]1NC(=O)[C@H]([C@@H](C)O)NC(=O)[C@H](CC(=O)O)NC(=O)[C@H](CO)NC(=O)[C@H](CCCNC(=N)N)NC(=O)[C@@H](N)CSSC[C@@H](C(N)=O)NC1=O`: the IC50 came out at 59 µM in test [2] and 4.5 µM in test [3].
In the same order, the values of `C[C@@H](O)[C@@H]1NC(=O)[C@H](CC(=O)O)NC(=O)[C@H](CO)NC(=O)[C@H](CCCNC(=N)N)NC(=O)[C@@H](N)CSSC[C@@H](C(N)=O)NC(=O)[C@@H]2CCCN2C1=O` are 37 µM and 40 µM.
`CC(C)C[C@@H]1NC(=O)[C@H]([C@@H](C)O)NC(=O)[C@H](CC(=O)O)NC(=O)[C@H](CO)NC(=O)[C@H](Cc2ccc(O)cc2)NC(=O)[C@@H](N)CSSC[C@@H](C(N)=O)NC1=O`: the 50% inhibitory concentration (IC50) in test [2] was 0.009 µM; in test [3] it was 0.13 µM.
Take `CSCC[C@H](N)C(=O)N[C@@H](CC(=O)O)C(=O)N[C@H]1CSSC[C@@H](C(=O)NCC(N)=O)NC(=O)[C@H](CC(C)C)NC(=O)[C@H]([C@@H](C)O)NC(=O)[C@H](CC(=O)O)NC(=O)[C@H](CO)NC(=O)[C@H](CCCN=C(N)N)NC1=O` (HELM PEPTIDE1{M.D.C.R.S.D.T.L.C.G.[am]}$PEPTIDE1,PEPTIDE1,3:R3-9:R3$$$V2.0): the results for the concentration for half-maximal inhibition (IC50) in test [2] and in test [3] were 8.8 µM and 0.34 µM, respectively.
With `CC(C)C[C@@H]1NC(=O)[C@H]([C@@H](C)O)NC(=O)[C@H](CC(=O)O)NC(=O)[C@H](CO)NC(=O)[C@H](Cc2ccccc2)NC(=O)[C@@H](N)CSSC[C@@H](C(N)=O)NC1=O`, the values for the IC50 in test [2] and in test [3] were 0.05 µM and 0.55 µM, respectively.
On to `CC(C)C[C@@H]1NC(=O)[C@H]([C@@H](C)O)NC(=O)[C@H](CC(=O)O)NC(=O)[C@H](C)NC(=O)[C@H](CCCNC(=N)N)NC(=O)[C@@H](N)CSSC[C@@H](C(N)=O)NC1=O` (HELM PEPTIDE1{C.R.A.D.T.L.C.[am]}$PEPTIDE1,PEPTIDE1,1:R3-7:R3$$$V2.0), for which the figures for the IC50 in test [2] and in test [3] were 3.6 µM and 2.2 µM, respectively.

The values are drawn from ChEMBL document CHEMBL1135530, “Selective alpha4beta7 integrin antagonists and their potential as antiinflammatory agents” (J Med Chem, 2002).
